# From ChEMBL document CHEMBL1150393, “Evaluation of radiolabeled (hetero)aromatic analogues of N-(2-diethylaminoethyl)-4-iodobenzamide for imaging and targeted radionuclide therapy of melanoma” (J Med Chem, 2008)
# Assays:
# Details in all cases: in vivo
# [1] = Biodistribution in uvea of C57BL/6 mouse bearing mouse B16-F0 cells at 0.74 to 0.92 MBq, iv after 1 hr; type: ADME, organism-based, Uveal tract
# Summary of the method: (§1)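 [¹²⁵I]-labelled compound given iv by tail vein (0.1 µmol per mouse) to male C57BL6 mice bearing s.c. B16-F0 flank tumours (5 × 10⁵ cells in PBS). Two mice per time point were killed by CO₂, frozen in liquid nitrogen and cut into 40 µm cryosections, eight slices per mouse. Slice radioactivity was read on a multiwire proportional counter, converted to kBq/g and reported as %ID/g.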
# [2] = Biodistribution in intestinal content of C57BL/6 mouse bearing mouse B16-F0 cells at 0.74 to 0.92 MBq, iv after 3 hrs; type: ADME, organism-based
# Summary of the method: (§2)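 Male C57BL6 mice with s.c. left-flank B16-F0 melanoma (5 × 10⁵ cells in PBS). Two mice per time point frozen in liquid nitrogen after CO₂ sacrifice. Eight 40 µm whole-body cryosections per mouse read by multiwire proportional counter. cpm/mm² converted to kBq/g and expressed as %ID/g.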
# [3] = Biodistribution in intestinal content of C57BL/6 mouse bearing mouse B16-F0 cells at 0.74 to 0.92 MBq, iv after 24 hrs; type: ADME, organism-based; summary of the method: as §2
# Pancreas [4] = assay: Biodistribution in pancreas of C57BL/6 mouse bearing mouse B16-F0 cells at 0.74 to 0.92 MBq, iv after 3 hrs; type: ADME, organism-based; summary of the method: as §2
# [5] = Biodistribution in intestinal content of C57BL/6 mouse bearing mouse B16-F0 cells at 0.74 to 0.92 MBq, iv after 1 hr; type: ADME, organism-based; summary of the method: as §2
# [6] = Ratio of drug level in tumor to brain of C57BL/6 mouse bearing mouse B16-F0 cells at 0.74 to 0.92 MBq, iv after 6 hrs; type: ADME, organism-based
# Summary of the method: (§3)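 Tumour and organ radioactive concentrations came from whole-body cryosection counting (40 µm slices, eight per mouse, two mice per time) after tail-vein injection of the [¹²⁵I]-labelled compound (0.1 µmol) into male C57BL6 mice bearing s.c. B16-F0 melanoma. Each value is the ratio of the tumour concentration to the organ concentration.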
# Kidney [7] = assay: Biodistribution in kidney of C57BL/6 mouse bearing mouse B16-F0 cells at 0.74 to 0.92 MBq, iv after 24 hrs; type: ADME, organism-based; summary of the method: as §2
# Spleen [8] = assay: Biodistribution in spleen of C57BL/6 mouse bearing mouse B16-F0 cells at 0.74 to 0.92 MBq, iv after 72 hrs; type: ADME, organism-based; summary of the method: as §1
# Pancreas [9] = assay: Biodistribution in pancreas of C57BL/6 mouse bearing mouse B16-F0 cells at 0.74 to 0.92 MBq, iv after 6 hrs; type: ADME, organism-based; summary of the method: as §2
# Muscle tissue [10] = assay: Biodistribution in muscle of C57BL/6 mouse bearing mouse B16-F0 cells at 0.74 to 0.92 MBq, iv after 3 hrs; type: ADME, organism-based; summary of the method: as §2
# [11] = Biodistribution in Stomach content of C57BL/6 mouse bearing mouse B16-F0 cells at 0.74 to 0.92 MBq, iv after 72 hrs; type: ADME, organism-based; summary of the method: as §2
# Lung [12] = assay: Biodistribution in lung of C57BL/6 mouse bearing mouse B16-F0 cells at 0.74 to 0.92 MBq, iv after 24 hrs; type: ADME, organism-based; summary of the method: as §2
# [13] = Biodistribution in Stomach content of C57BL/6 mouse bearing mouse B16-F0 cells at 0.74 to 0.92 MBq, iv after 24 hrs; type: ADME, organism-based; summary of the method: as §2
# Brain [14] = assay: Biodistribution in brain of C57BL/6 mouse bearing mouse B16-F0 cells at 0.74 to 0.92 MBq, iv after 6 hrs; type: ADME, organism-based; summary of the method: as §2
# Kidney [15] = assay: Biodistribution in kidney of C57BL/6 mouse bearing mouse B16-F0 cells at 0.74 to 0.92 MBq, iv after 6 hrs; type: ADME, organism-based; summary of the method: as §2
# [16] = Ratio of drug level in tumor to liver of C57BL/6 mouse bearing mouse B16-F0 cells at 0.74 to 0.92 MBq, iv after 1 hr; type: ADME, organism-based; summary of the method: as §3
# [17] = Biodistribution in uvea of C57BL/6 mouse bearing mouse B16-F0 cells at 0.74 to 0.92 MBq, iv after 24 hrs; type: ADME, organism-based, Uveal tract; summary of the method: as §1
# [18] = Ratio of drug level in tumor to lung of C57BL/6 mouse bearing mouse B16-F0 cells at 0.74 to 0.92 MBq, iv after 24 hrs; type: ADME, organism-based; summary of the method: as §3
# [19] = Drug excretion in mouse B16-F0 cells bearing C57BL/6 mouse urine at 0.74 to 0.92 MBq, iv after 72 hrs; type: ADME, organism-based
# Summary of the method: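 Urine was collected from two B16-F0 tumour-bearing C57BL6 mice for up to 72 h after iv tail-vein injection of the [¹²⁵I]-labelled compound (0.1 µmol). Samples were counted to give cumulative urinary excretion as %ID.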
# Muscle tissue [20] = assay: Biodistribution in muscle of C57BL/6 mouse bearing mouse B16-F0 cells at 0.74 to 0.92 MBq, iv after 6 hrs; type: ADME, organism-based; summary of the method: as §2
# Spleen [21] = assay: Biodistribution in spleen of C57BL/6 mouse bearing mouse B16-F0 cells at 0.74 to 0.92 MBq, iv after 24 hrs; type: ADME, organism-based; summary of the method: as §1
# Blood = assay: Biodistribution in blood of C57BL/6 mouse bearing mouse B16-F0 cells at 0.74 to 0.92 MBq, iv after 1 hr; type: ADME, organism-based; summary of the method: as §2
# [22] = Ratio of drug level in tumor to lung of C57BL/6 mouse bearing mouse B16-F0 cells at 0.74 to 0.92 MBq, iv after 3 hrs; type: ADME, organism-based; summary of the method: as §3
# Spleen [23] = assay: Biodistribution in spleen of C57BL/6 mouse bearing mouse B16-F0 cells at 0.74 to 0.92 MBq, iv after 6 hrs; type: ADME, organism-based; summary of the method: as §1
# Brain [24] = assay: Biodistribution in brain of C57BL/6 mouse bearing mouse B16-F0 cells at 0.74 to 0.92 MBq, iv after 3 hrs; type: ADME, organism-based; summary of the method: as §2
# Lung [25] = assay: Biodistribution in lung of C57BL/6 mouse bearing mouse B16-F0 cells at 0.74 to 0.92 MBq, iv after 3 hrs; type: ADME, organism-based; summary of the method: as §2
# Liver [26] = assay: Biodistribution in liver of C57BL/6 mouse bearing mouse B16-F0 cells at 0.74 to 0.92 MBq, iv after 3 hrs; type: ADME, organism-based; summary of the method: as §2
# [27] = Ratio of drug level in tumor to liver of C57BL/6 mouse bearing mouse B16-F0 cells at 0.74 to 0.92 MBq, iv after 3 hrs; type: ADME, organism-based; summary of the method: as §3
# Liver [28] = assay: Biodistribution in liver of C57BL/6 mouse bearing mouse B16-F0 cells at 0.74 to 0.92 MBq, iv after 72 hrs; type: ADME, organism-based; summary of the method: as §2
Drug uptake [1],Drug uptake [2],Drug uptake [3],Drug uptake (Pancreas [4]),Drug uptake [5],Ratio [6],Drug uptake (Kidney [7]),Drug uptake (Spleen [8]),Drug uptake (Muscle tissue [10]),Drug uptake (Lung [12]),Drug uptake [13],Drug uptake (Brain [14]),Drug uptake (Kidney [15]),Ratio [16],Drug uptake [17],Ratio [18],Activity [19],Drug uptake (Muscle tissue [20]),Drug uptake (Spleen [21]),Drug uptake (Blood),Structure (SMILES),further results
11.7 % ID/g,112.56 % ID/g,3.31 % ID/g,2.48 % ID/g,76.74 % ID/g,5.38,0.83 % ID/g,10.87 % ID/g,0.49 % ID/g,0.37 % ID/g,2.1 % ID/g,0.74 % ID/g,2.5 % ID/g,0.7,8.81 % ID/g,22.05,21.5%,0.31 % ID/g,1.22 % ID/g,1.6 % ID/g,CCN(CC)CCNC(=O)c1cc2cc([125I])ccc2[nH]1.Cl,Drug uptake (Pancreas [9]): 1.46 % ID/g; Drug uptake [11]: 0.04 % ID/g; Ratio [22]: 2.95; Drug uptake (Spleen [23]): 1.68 % ID/g; Drug uptake (Brain [24]): 1.73 % ID/g; Drug uptake (Lung [25]): 3.46 % ID/g; Drug uptake (Liver [26]): 5.21 % ID/g; Ratio [27]: 1.96; Drug uptake (Liver [28]): 0.61 % ID/g
32.71 % ID/g,20.65 % ID/g,1.45 % ID/g,6.17 % ID/g,15.78 % ID/g,46.51,0.34 % ID/g,1.85 % ID/g,1.14 % ID/g,0.53 % ID/g,2.33 % ID/g,0.37 % ID/g,7.6 % ID/g,1.8,22.27 % ID/g,22.89,80.7%,0.95 % ID/g,2.66 % ID/g,7.01 % ID/g,CCN(CC)CCNC(=O)c1ccc2cc([125I])ccc2n1.Cl.Cl,Ratio [22]: 4.54; Drug uptake (Spleen [23]): 7.6 % ID/g; Drug uptake (Brain [24]): 0.83 % ID/g; Drug uptake (Lung [25]): 5.58 % ID/g; Drug uptake (Liver [26]): 8.89 % ID/g; Ratio [27]: 2.85; Drug uptake (Liver [28]): 1.23 % ID/g
